ChEMBL document CHEMBL3421570, “Combinatorial Libraries As a Tool for the Discovery of Novel, Broad-Spectrum Antibacterial Agents Targeting the ESKAPE Pathogens” (J Med Chem, 2015)
The source made the active and inactive calls. The calls are words filed in the database; no cut-off is given here.

Experiments:
Enterococcus faecium [1] = assay: Antimicrobial activity against Enterococcus faecium assessed as inhibition of microbial growth after 24 hrs; format: functional
Procedure, shortened: (§1)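 Broth microdilution against multidrug-resistant clinical ESKAPE isolates. Overnight cultures (TSB for Gram-positives, LB for Gram-negatives) diluted 1:1000 in fresh medium, compound in DMF (≤2.0% DMF) added at decreasing concentrations, 37°C.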

Staphylococcus aureus [2] = assay: Antimicrobial activity against Staphylococcus aureus assessed as inhibition of microbial growth after 24 hrs; format: functional; procedure, shortened: as §1
Klebsiella pneumoniae [3] = assay: Antimicrobial activity against Klebsiella pneumoniae assessed as inhibition of microbial growth after 24 hrs; format: functional; procedure, shortened: as §1
Acinetobacter baumannii [4] = assay: Antimicrobial activity against Acinetobacter baumannii assessed as inhibition of microbial growth after 24 hrs; format: functional; procedure, shortened: as §1
Pseudomonas aeruginosa [5] = assay: Antimicrobial activity against Pseudomonas aeruginosa assessed as inhibition of microbial growth after 24 hrs; format: functional; procedure, shortened: as §1
Enterobacter cloacae [6] = assay: Antimicrobial activity against Enterobacter cloacae assessed as inhibition of microbial growth after 24 hrs; format: functional; procedure, shortened: as §1
Enterococcus faecium [7] = assay: Antimicrobial activity against Enterococcus faecium assessed as inhibition of microbial growth at 45 uM after 24 hrs; format: functional, organism-based
Procedure, shortened: (§2)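 Broth microdilution single-concentration read: overnight cultures diluted 1:1000, compound in DMF (≤2.0%) added, 37°C for 24 h, growth inhibition scored visually by lack of turbidity; triplicate. Gram-positives grown in TSB, Gram-negatives in LB.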

Staphylococcus aureus [8] = assay: Antimicrobial activity against Staphylococcus aureus assessed as inhibition of microbial growth at 45 uM after 24 hrs; format: functional, organism-based; procedure, shortened: as §2
Klebsiella pneumoniae [9] = assay: Antimicrobial activity against Klebsiella pneumoniae assessed as inhibition of microbial growth at 45 uM after 24 hrs; format: functional, organism-based; procedure, shortened: as §2
Acinetobacter baumannii [10] = assay: Antimicrobial activity against Acinetobacter baumannii assessed as inhibition of microbial growth at 45 uM after 24 hrs; format: functional, organism-based; procedure, shortened: as §2
Pseudomonas aeruginosa [11] = assay: Antimicrobial activity against Pseudomonas aeruginosa assessed as inhibition of microbial growth at 45 uM after 24 hrs; format: functional, organism-based; procedure, shortened: as §2
Enterobacter cloacae [12] = assay: Antimicrobial activity against Enterobacter cloacae assessed as inhibition of microbial growth at 45 uM after 24 hrs; format: functional, organism-based; procedure, shortened: as §2

| MIC (Enterococcus faecium [1]) | MIC (Staphylococcus aureus [2]) | MIC (Klebsiella pneumoniae [3]) | MIC (Acinetobacter baumannii [4]) | MIC (Pseudomonas aeruginosa [5]) | MIC (Enterobacter cloacae [6]) | Compound | growth inhibition (GI) (Enterococcus faecium [7]) | growth inhibition (GI) (Staphylococcus aureus [8]) | growth inhibition (GI) (Klebsiella pneumoniae [9]) | growth inhibition (GI) (Acinetobacter baumannii [10]) | growth inhibition (GI) (Pseudomonas aeruginosa [11]) | growth inhibition (GI) (Enterobacter cloacae [12]) |
| --- | --- | --- | --- | --- | --- | --- | --- | --- | --- | --- | --- | --- |
| inactive | inactive | inactive | inactive | inactive | inactive | CCC[C@@H]1CN(CCCC[C@H]2CNC(=N)N2CC2CCCCC2)C(=N)N1CCc1cccc(C)c1 | – | – | – | – | – | – |
| – | – | – | – | – | – | N=C1NC[C@H](CCCCN2C[C@@H](Cc3cccc4ccccc34)N(CCc3ccc(-c4ccccc4)cc3)C2=N)N1CCc1cccc(C(F)(F)F)c1 | Active | Active | Active | Active | Active | Active |
| inactive | inactive | inactive | inactive | inactive | inactive | CCCCCCCN1C(=N)NC[C@@H]1CCCCN1CCN(CC(C)CC)C1=N (stereo partly drawn) | – | – | – | – | – | – |
| – | – | – | – | – | – | N=C1NC[C@H](CCCCN2C[C@@H](Cc3cccc4ccccc34)N(CCc3ccc(-c4ccccc4)cc3)C2=N)N1CCCCC1CCCCC1 | Active | Active | Active | Active | Active | Active |
| – | – | – | – | – | – | CCCC[C@H]1CN(CCCC[C@H]2CNC(=N)N2CCCCC2CCCCC2)C(=N)N1CCCCC1CCCCC1 | Active | Active | Active | Active | Active | Active |
| – | – | – | – | – | – | CCCC[C@H]1CN(CCCC[C@H]2CNC(=N)N2CCC23CC4CC(CC(C4)C2)C3)C(=N)N1CCc1ccc(-c2ccccc2)cc1 | Active | Active | Active | Active | Active | Active |
| inactive | inactive | inactive | inactive | inactive | inactive | N=C1NCCN1CCCC[C@H]1CNC(=N)N1CC1CCCCC1 | – | – | – | – | – | – |
| inactive | inactive | inactive | inactive | inactive | inactive | CCC(C)CN1C(=N)N(CCCC[C@H]2CNC(=N)N2CC2CCCCC2)C[C@@H]1[C@@H](C)CC (stereo partly drawn) | – | – | – | – | – | – |
| inactive | inactive | inactive | inactive | inactive | inactive | Cc1cccc(CCN2CCN(CCCC[C@H]3CNC(=N)N3CC3CCCCC3)C2=N)c1 | – | – | – | – | – | – |
| – | – | – | – | – | – | N=C1NC[C@H](CCCCN2C[C@@H](Cc3cccc4ccccc34)N(CCCCC3CCCCC3)C2=N)N1CCc1cccc(C(F)(F)F)c1 | Active | Active | Active | Active | Active | Active |
| – | – | – | – | – | – | N=C1NC[C@H](CCCCN2C[C@H](CC3CCCCC3)N(CCc3ccc(-c4ccccc4)cc3)C2=N)N1CCCCC1CCCCC1 | Active | Active | Active | Active | Active | Active |
| inactive | inactive | inactive | inactive | inactive | inactive | CCC[C@@H]1CN(CCCC[C@H]2CNC(=N)N2CC2CCCCC2)C(=N)N1CC(C)CC (stereo partly drawn) | – | – | – | – | – | – |
| inactive | inactive | inactive | inactive | inactive | inactive | CCCCCCCN1C(=N)NC[C@@H]1CCCCN1C[C@@H](CCC)N(CC(C)CC)C1=N (stereo partly drawn) | – | – | – | – | – | – |
| inactive | inactive | inactive | inactive | inactive | inactive | CC[C@H](C)[C@H]1CN(CCCC[C@H]2CNC(=N)N2CC2CCCCC2)C(=N)N1 | – | – | – | – | – | – |
| inactive | inactive | inactive | inactive | inactive | inactive | CCC(C)CN1C(=N)N(CCCC[C@H]2CNC(=N)N2CC2CCC(C)CC2)C[C@@H]1[C@@H](C)CC (stereo partly drawn) | – | – | – | – | – | – |
| inactive | inactive | inactive | inactive | inactive | inactive | CCC[C@@H]1CN(CCCC[C@H]2CNC(=N)N2CC2CCC(C)CC2)C(=N)N1 (stereo partly drawn) | – | – | – | – | – | – |
| inactive | inactive | inactive | inactive | inactive | inactive | CCC(C)CN1CCN(CCCC[C@H]2CNC(=N)N2CC2CCCCC2)C1=N (stereo partly drawn) | – | – | – | – | – | – |

| MIC (Enterococcus faecium [1]) | MIC (Staphylococcus aureus [2]) | MIC (Klebsiella pneumoniae [3]) | MIC (Acinetobacter baumannii [4]) | MIC (Pseudomonas aeruginosa [5]) | MIC (Enterobacter cloacae [6]) | Compound | growth inhibition (GI) (Enterococcus faecium [7]) | growth inhibition (GI) (Staphylococcus aureus [8]) | growth inhibition (GI) (Klebsiella pneumoniae [9]) | growth inhibition (GI) (Acinetobacter baumannii [10]) | growth inhibition (GI) (Pseudomonas aeruginosa [11]) | growth inhibition (GI) (Enterobacter cloacae [12]) |
| --- | --- | --- | --- | --- | --- | --- | --- | --- | --- | --- | --- | --- |
| inactive | inactive | inactive | inactive | inactive | inactive | CC[C@H](C)[C@H]1CN(CCCC[C@H]2CNC(=N)N2CC2CCC(C)CC2)C(=N)N1 (stereo partly drawn) | – | – | – | – | – | – |
| inactive | inactive | inactive | inactive | inactive | inactive | CC[C@H](C)[C@H]1CN(CCCC[C@H]2CNC(=N)N2CC2CCC(C)CC2)C(=N)N1CCc1cccc(C)c1 (stereo partly drawn) | – | – | – | – | – | – |
| inactive | inactive | inactive | inactive | inactive | inactive | CCCCCCCN1C(=N)NC[C@@H]1CCCCN1CCN(CCc2cccc(C)c2)C1=N | – | – | – | – | – | – |
| inactive | inactive | inactive | inactive | inactive | inactive | CCCCCCCN1C(=N)NC[C@@H]1CCCCN1C[C@H]([C@@H](C)CC)NC1=N | – | – | – | – | – | – |
| inactive | inactive | inactive | inactive | inactive | inactive | CCCCCCCN1C(=N)NC[C@@H]1CCCCN1CCNC1=N | – | – | – | – | – | – |
| inactive | inactive | inactive | inactive | inactive | inactive | CC1CCC(CN2C(=N)NC[C@@H]2CCCCN2CCNC2=N)CC1 (stereo partly drawn) | – | – | – | – | – | – |
| inactive | inactive | inactive | inactive | inactive | inactive | CCCCCCCN1C(=N)NC[C@@H]1CCCCN1C[C@@H](CCC)N(CCc2cccc(C)c2)C1=N | – | – | – | – | – | – |
| inactive | inactive | inactive | inactive | inactive | inactive | CCC[C@@H]1CN(CCCC[C@H]2CNC(=N)N2CC2CCCCC2)C(=N)N1 | – | – | – | – | – | – |
| inactive | inactive | inactive | inactive | inactive | inactive | CCC[C@@H]1CN(CCCC[C@H]2CNC(=N)N2CC2CCC(C)CC2)C(=N)N1CCc1cccc(C)c1 (stereo partly drawn) | – | – | – | – | – | – |
| inactive | inactive | inactive | inactive | inactive | inactive | CC[C@H](C)[C@H]1CN(CCCC[C@H]2CNC(=N)N2CC2CCCCC2)C(=N)N1CCc1cccc(C)c1 | – | – | – | – | – | – |
| inactive | inactive | inactive | inactive | inactive | inactive | Cc1cccc(CCN2CCN(CCCC[C@H]3CNC(=N)N3CC3CCC(C)CC3)C2=N)c1 (stereo partly drawn) | – | – | – | – | – | – |
| inactive | inactive | inactive | inactive | inactive | inactive | CCCCCCCN1C(=N)NC[C@@H]1CCCCN1C[C@H]([C@@H](C)CC)N(CCc2cccc(C)c2)C1=N | – | – | – | – | – | – |
| inactive | inactive | inactive | inactive | inactive | inactive | CCC[C@@H]1CN(CCCC[C@H]2CNC(=N)N2CC2CCC(C)CC2)C(=N)N1CC(C)CC (stereo partly drawn) | – | – | – | – | – | – |
| inactive | inactive | inactive | inactive | inactive | inactive | CCCCCCCN1C(=N)NC[C@@H]1CCCCN1C[C@@H](CCC)NC1=N | – | – | – | – | – | – |
| inactive | inactive | inactive | inactive | inactive | inactive | CCC(C)CN1CCN(CCCC[C@H]2CNC(=N)N2CC2CCC(C)CC2)C1=N (stereo partly drawn) | – | – | – | – | – | – |
| inactive | inactive | inactive | inactive | inactive | inactive | CCCCCCCN1C(=N)NC[C@@H]1CCCCN1C[C@H]([C@@H](C)CC)N(CC(C)CC)C1=N (stereo partly drawn) | – | – | – | – | – | – |
